ChEMBL document CHEMBL5150043, “Discovery of Anthranilic Acid Derivatives as Difluoromethylornithine Adjunct Agents That Inhibit Far Upstream Element Binding Protein 1 (FUBP1) Function” (J Med Chem, 2022)

Experiments:
CHO-K1 [1] = assay: Inhibition of spermidine uptake in chinese hamster CHO-K1 cells assessed as decrease in cell growth by measuring cellular ATP content measured after 48 hrs in presence of DFMO and spermidine by ATPlite assay; settings: Cricetulus griseus, CHO-K1, 48 h
CHO-K1 [2] = assay: Cytotoxicity against chinese hamster CHO-K1 cells assessed as decrease in cell viability measured after 48 hrs by ATPlite assay; type: toxicity, cell-based, Cricetulus griseus; settings: cho-k1, 48 h
Summary of the method: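 CHO-K1 cells dosed alone in 384-well format in parallel with Assays 1 and 2; MTC taken as highest concentration giving ≥90% relative growth versus untreated control; typical error ±10% (n = 3).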

[3] = Inhibition of spermidine uptake chinese hamster CHO-K1 cells assessed as decrease in cell growth by measuring cellular ATP content measured after 48 hrs in presence of DFMO and spermidine by ATPlite assay; type: functional, cell-based; settings: Cricetulus griseus, CHO-K1, 48 h
L3.6pl = assay: Cytotoxicity against human L3.6pl cells assessed as cell viability measured after 72 hrs by ATPlite assay; type: toxicity, cell-based
Summary of the method: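 L3.6pl human pancreatic cancer cells in 96-well format were exposed to compound alone for 72 h. Growth was expressed relative to an untreated control. MTC is the highest concentration with relative growth still >90%. […] Data come from two or more experiments, each run in triplicate (n ≥ 6).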

[4] = Cytotoxicity against human L3.6pl cells assessed as inhibition of cell growth measured after 72 hrs by ATPlite assay; type: toxicity, cell-based

SMILES	EC50 (CHO-K1 [1])	MTC (CHO-K1 [2])	EC50 [3]	MTC (L3.6pl)	IC50 at 72 h [4]
Cc1cccc(N2CCN(c3ccc(NC(=O)c4ccccc4Cl)c(C(=O)O)c3)CC2)c1C	22 µM	26 µM	–	–	–
COc1ccccc1C(=O)Nc1ccc(N2CCC(c3ccccc3)CC2)cc1C(=O)O	21 µM	> 40 µM	18 µM	9 µM	46.3 µM
COc1ccccc1C(=O)Nc1ccc(N2CCN(C(=O)c3ccccn3)CC2)cc1C(=O)O	> 40 µM	> 40 µM	> 40 µM	10 µM	> 10 µM
COc1ccc(C(=O)Nc2ccc(N3CCCN(c4ncccn4)CC3)cc2C(=O)O)cc1	–	> 40 µM	12 µM	25 µM	> 30 µM
COc1ccccc1N1CCN(c2ccc(NC(=O)c3ccccc3-c3cccs3)cc2C(=O)O)CC1	27 µM	> 40 µM	> 40 µM	–	–
COc1ccccc1C(=O)Nc1ccc(N2CCN(Cc3ccccn3)CC2)cc1C(=O)O	10 µM	> 40 µM	–	10 µM	> 100 µM
Cc1ccc(CC(=O)Nc2ccc(N3CCN(c4ccccc4Cl)CC3)cc2C(=O)O)cc1	32 µM	> 40 µM	16 µM	–	–
COc1ccccc1C(=O)Nc1ccc(N2CCN(c3ccccn3)CC2)cc1	> 40 µM	14 µM	> 40 µM	10 µM	> 10 µM
CCN(CC)C(=O)CN1CCN(c2ccc(NC(=O)c3ccc(OC)cc3)c(C(=O)O)c2)CC1	> 40 µM	28 µM	> 40 µM	–	–
COC(=O)c1cc(N2CCN(c3cc(Cl)ccc3C)CC2)ccc1NC(=O)c1ccccc1OC	> 40 µM	> 40 µM	> 40 µM	–	–
COc1ccc(C(=O)Nc2ccc(N3CCN(c4cccc(C)c4)CC3)cc2C(=O)O)cc1	16 µM	22 µM	> 40 µM	–	–
COc1ccc(C(=O)Nc2ccc(N3CCN(c4ccc(OC)cc4)CC3)cc2C(=O)O)cc1	> 40 µM	> 40 µM	> 40 µM	–	–
CCOc1ccccc1N1CCN(c2ccc(NC(=O)c3ccc(OC)cc3)c(C(=O)O)c2)CC1	20 µM	37 µM	–	10 µM	> 20 µM
Cc1cccc(N2CCN(c3ccc(NC(=O)c4cccc(Cl)c4)c(C(=O)O)c3)CC2)c1C	8 µM	10 µM	–	–	–
COc1ccccc1N1CCN(c2ccc(NC(=O)c3ccccc3Cl)c(C(=O)O)c2)CC1	26 µM	36 µM	16 µM	–	–
COc1ccc(C(=O)Nc2ccc(N3CCC(C(N)=O)CC3)cc2C(=O)O)cc1	> 40 µM	22 µM	> 40 µM	–	–
COc1ccc(C(=O)Nc2ccc(N3CCN(c4cc(Cl)ccc4C)CC3)cc2C(=O)O)c(OC)c1	> 40 µM	> 40 µM	> 40 µM	40 µM	61.6 µM
Cc1ccc(C)c(N2CCN(c3ccc(N4C(=O)CC(c5ccccc5)C4=O)cc3[N+](=O)[O-])CC2)c1 (centres undefined)	27 µM	32 µM	–	–	–
O=C(Nc1ccc(N2CCN(c3ccccc3F)CC2)c(C(=O)O)c1)c1ccc(Cl)cc1	> 40 µM	> 40 µM	–	–	–
COC(=O)c1cc(N2CCN(c3cc(Cl)ccc3C)CC2)ccc1NC(=O)c1ccc(OC)cc1	> 40 µM	> 40 µM	> 40 µM	–	–
COCCNC(=O)CN1CCN(c2ccc(NC(=O)c3ccc(OC)cc3)c(C(=O)O)c2)CC1	> 40 µM	> 40 µM	–	–	–
O=C(Nc1ccc(N2CCN(C3CCCCC3)CC2)cc1C(=O)O)c1ccc(F)cc1	> 40 µM	> 40 µM	–	–	–

SMILES	EC50 (CHO-K1 [1])	MTC (CHO-K1 [2])	EC50 [3]	MTC (L3.6pl)	IC50 at 72 h [4]
COc1ccccc1N1CCN(c2ccc(N3C(=O)CCC3=O)cc2[N+](=O)[O-])CC1	30 µM	27 µM	–	–	–
CCOC(=O)N1CCN(c2ccc(NC(=O)c3ccc(OC)cc3)c(C(=O)O)c2)CC1	> 40 µM	34 µM	> 40 µM	–	–
COc1ccccc1C(=O)Nc1ccc(N2CCN(c3ccccn3)CC2)cc1C(=O)O	–	21 µM	4 µM	2 µM	> 100 µM
COc1ccccc1C(=O)Nc1ccc(N2CCN(c3cccc(C)c3C)CC2)cc1C(=O)O	23 µM	28 µM	2 µM	8 µM	22.9 µM
COc1ccc(C(=O)Nc2ccc(N3CCC(N4CCCCC4)CC3)cc2C(=O)O)cc1	> 40 µM	> 40 µM	–	–	–
COc1ccc(C(=O)Nc2ccc(N3CCC(c4cccc(C)c4)C3)cc2C(=O)O)cc1 (centres undefined)	> 40 µM	> 40 µM	> 40 µM	25 µM	39.9 µM
COc1ccc(C(=O)Nc2ccc(N3CCN(c4ccccc4)CC3)cc2C(=O)O)cc1	15 µM	17 µM	> 40 µM	–	–
Cc1cccc(N2CCN(c3ccc(NC(=O)c4ccccc4F)cc3C(=O)O)CC2C)c1 (centres undefined)	> 40 µM	> 40 µM	–	–	–
COc1ccc(CC(=O)Nc2ccc(N3CCN(c4cc(Cl)ccc4C)CC3)cc2C(=O)O)cc1	25 µM	24 µM	32 µM	–	–
COc1ccc(C(=O)Nc2ccc(N3CCN(c4ccccc4F)CC3)cc2C(=O)O)cc1	33 µM	25 µM	–	–	–
COc1ccc(C(=O)Nc2ccc(N3CCN(c4ccc(C(C)=O)cc4)CC3)cc2C(=O)O)cc1	21 µM	20 µM	> 40 µM	–	–
Cc1ccc(C)c(N2CCN(c3ccc(NC(=O)c4ccc(Cl)cc4)cc3C(=O)O)CC2)c1	> 40 µM	> 40 µM	–	–	–
COC(=O)c1cc(CN2CCN(c3ccccn3)CC2)ccc1NC(=O)c1ccccc1OC	> 20 µM	> 20 µM	> 20 µM	–	–
Cc1ccc(C(=O)Nc2ccc(N3CCN(c4cc(Cl)ccc4C)CC3)c(C(=O)O)c2)cc1	5 µM	12 µM	–	–	–
COc1ccccc1C(=O)Nc1ccc(N2CCN(Cc3ccccc3)CC2)cc1C(=O)O	> 40 µM	> 40 µM	> 40 µM	10 µM	> 10 µM
Cc1ccccc1C(=O)Nc1ccc(N2CCN(c3cc(Cl)ccc3C)CC2)c(C(=O)O)c1	> 40 µM	> 40 µM	> 40 µM	–	–
COc1ccc(C(=O)Nc2ccc(N3CCN(C4CCCCC4)CC3)cc2C(=O)O)cc1	> 40 µM	> 40 µM	–	–	–
COc1ccc(C(=O)Nc2ccc(N3CCN(c4cccc(Cl)c4)CC3)cc2C(=O)O)cc1	17 µM	20 µM	–	–	–
COc1ccccc1N1CCN(c2ccc(NC(=O)c3ccccc3)cc2C(=O)O)CC1	> 40 µM	> 40 µM	–	–	–
COc1ccc(N2CCN(c3ccc(NC(=O)C4CCCCC4)cc3C#N)CC2)cc1	23 µM	17 µM	> 40 µM	–	–
COc1ccc(C(=O)Nc2ccc(N3CCN(c4cc(Cl)ccc4C)CC3)c(C(=O)O)c2)cc1	5 µM	14 µM	–	–	–
COC(=O)c1cc(N2CCN(c3cc(Cl)ccc3C)CC2)ccc1NC(=O)c1ccc(OC)cc1OC	> 40 µM	> 40 µM	> 40 µM	–	–
